The Ki is the dissociation constant of the complex between target and ligand, obtained from inhibition or displacement. A high value points to weaker binding.

Here are results for 24 compounds from ChEMBL document CHEMBL1158478, “Synthesis and biological evaluation of guanidino compounds endowed with subnanomolar affinity as competitive inhibitors of maize polyamine oxidase” (J Med Chem, 2009).

Assay [1] concerns the target T1, Polyamine oxidase 1 (Zea mays, UniProt O64411).
T1 sequence (O64411 whole entry): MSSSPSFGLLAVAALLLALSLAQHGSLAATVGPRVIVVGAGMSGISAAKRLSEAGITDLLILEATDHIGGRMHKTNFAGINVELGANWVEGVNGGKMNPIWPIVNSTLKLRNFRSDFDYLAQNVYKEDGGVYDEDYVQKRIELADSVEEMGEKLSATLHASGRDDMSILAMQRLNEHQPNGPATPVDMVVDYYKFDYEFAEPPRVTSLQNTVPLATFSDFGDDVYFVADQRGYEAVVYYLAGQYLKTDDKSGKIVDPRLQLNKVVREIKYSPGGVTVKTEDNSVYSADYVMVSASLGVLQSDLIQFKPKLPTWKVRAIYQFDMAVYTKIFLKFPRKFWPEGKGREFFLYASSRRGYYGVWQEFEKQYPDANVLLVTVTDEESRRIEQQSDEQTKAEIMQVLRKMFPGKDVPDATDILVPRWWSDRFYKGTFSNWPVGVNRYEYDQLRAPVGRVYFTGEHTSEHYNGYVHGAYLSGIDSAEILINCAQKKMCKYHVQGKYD
The assay is described as follows: Inhibition of maize PAO at pH 6.5 by spectrophotometry-based Dixon plot method. The method in brief:
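H₂O₂ was detected by peroxidase-coupled 4-aminoantipyrine/3,5-dichloro-2-hydroxybenzenesulfonate adduct at 515 nm. Ki was obtained by the Dixon method. Mean of three experiments, each in duplicate.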

The subject of assay [2] is HeLa. Briefly: Antiproliferative activity against human HeLa cells at 1 uM after 48 hrs by MTT assay. The assay is classed as functional, cell-based. The method, boiled down: (§1)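 Cells seeded at 2.5 × 10³ cells/well in DMEM with 10% FBS and allowed to adhere. They were then exposed to the test compound (0.1-10 μM) for 24, 48, 72 and 96 h. MTT reduction was read at 550 nm, and viability was taken as OD treated / OD untreated control × 100. At least three independent experiments, compared by two-way ANOVA.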
For orientation: Tetrazolium dyes change colour on reduction, which living cells bring about.

Assay [3] has as its system HeLa. The assay is described as follows: Antiproliferative activity against human HeLa cells at 1 uM after 72 hrs by MTT assay. In kind it is functional, cell-based. The method in brief: as §1
Assay [4] deals with HeLa. The assay is described as follows: Antiproliferative activity against human HeLa cells at 1 uM after 96 hrs by MTT assay. The assay is classed as functional, cell-based. The method in brief:
as §1

Assay [5] has as its system U-373MG ATCC. The assay is described as follows: Antiproliferative activity against human U373MG cells at 1 uM after 48 hrs by MTT assay. The assay is classed as functional, cell-based. The method, boiled down:
as §1

For assay [6], the system named is U-373MG ATCC. The assay is described as follows: Antiproliferative activity against human U373MG cells at 1 uM after 72 hrs by MTT assay. In kind it is functional, cell-based. The method in brief: as §1
In assay [7] the test system is U-373MG ATCC. The assay is described as follows: Antiproliferative activity against human U373MG cells at 1 uM after 96 hrs by MTT assay. The assay is classed as functional, cell-based. The method in brief: as §1
Assay [8] has as its system HeLa. The assay is described as follows: Cytostatic activity in human HeLa cells at 1 uM after 48 hrs by trypan blue assay. In kind it is functional, cell-based. The method in brief:
(§2)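 Cells seeded in DMEM with 10% FBS at 2.5 × 10³ cells/well and allowed to adhere. They were then incubated with or without 1 μM compound for 0, 24, 48, 72 and 96 h. Trypan blue exclusion was used: unstained cells were counted twice in a Neubauer chamber, in duplicate, and reported as living cell number (×10⁷). At least three independent runs, with two-way ANOVA against control.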

Assay [9] has as its system HeLa. Briefly: Cytostatic activity in human HeLa cells at 1 uM after 72 hrs by trypan blue assay. In kind it is functional, cell-based. The method in brief:
as §2

Assay [10] deals with HeLa. The assay is described as follows: Cytostatic activity in human HeLa cells at 1 uM after 96 hrs by trypan blue assay. The assay is classed as functional, cell-based. The method, boiled down:
as §2

Assay [11] concerns U373 MG. Briefly: Cytostatic activity in human U373MG cells at 1 uM after 48 hrs by trypan blue assay. The note with it: U-373MG ATCC. In kind it is functional, cell-based. The method in brief: as §2
Assay [12] deals with U373 MG. Briefly: Cytostatic activity in human U373MG cells at 1 uM after 72 hrs by trypan blue assay. In kind it is functional, cell-based. Particulars: U-373MG ATCC. The method, boiled down: as §2
Assay [13] relates to U373 MG. The assay is described as follows: Cytostatic activity in human U373MG cells at 1 uM after 96 hrs by trypan blue assay. The assay is classed as functional, cell-based. Particulars: U-373MG ATCC. The method in brief:
as §2

Assay [14] has as its system HeLa. Briefly: Cytotoxicity against human HeLa cells at 10 uM after 24 to 96 hrs by MTT assay. In kind it is functional, cell-based. The method, boiled down:
as §1

Assay [15] deals with U-373MG ATCC. Briefly: Cytotoxicity against human U373MG cells at 10 uM after 24 to 96 hrs by MTT assay. The assay is classed as functional, cell-based. The method in brief: as §1

SMILES strings stand for the structures. Activity calls are given as the source filed them. The rule behind the calls is not given here.

In the case of `COc1cccc(CNC(N)=NCCCCCN)c1`, the Ki in assay [1] came to 1150 nM.
`CC(C)=CCNC(=N)NCCCCN` displayed a Ki in assay [1] of 15 nM.
In assay [1], `C=CCNC(=N)NCCCCN` gave a Ki of 130 nM. This Ki is about 8.7-fold higher than that of the compound before.
As for `C/C=C/CNC(=N)NCCCCCCCCNCCCCCCCCNC(=N)N`, the Ki in assay [1] amounted to 1.1 nM.
As for `CC(C)=CCNC(=N)NCCCCCN`, the Ki in assay [1] is 10 nM.
In turn, `NCCCCCN=C(N)NC/C=C/c1ccccc1` came in with a Ki in [1] of 1530 nM.
In [1], `CC(C)=CCNC(=N)NCCCCCCN` registered a Ki of 22 nM. Against the preceding compound, the Ki is about 70-fold lower.
Still for that read-out and setting: the result for `NCCCCN=C(N)Nc1ccc(F)cc1` reads 630 nM.
In assay [1], `NCCCCCCCCN` [DIAMINOOCTANE] displayed a Ki of 300 nM.
The compound `CC(C)=CCNC(=N)NCCCNCCCN` yielded a Ki in assay [1] of 1210 nM. This Ki lies about 4-fold higher than the previous one.
The compound `CC(C)=CCN=C(N)NCCCCN=C(N)NCC=C(C)C` returned a Ki in assay [1] of 1500 nM.
Consider `N=C(N)NCCCCCCCCNCCCCCCCCNC(=N)NCC1CC1`, for which the Ki in [1] came out at 0.08 nM. Also, the result in assay [2], in assay [3], in assay [4], in assay [5], in assay [6] and in [7] was Active. Moreover, the result in assay [8], in assay [9], in assay [10], in assay [11], in [12] and in assay [13] was Active. Moreover, the outcome in assay [14] and in assay [15] was Active.
`CC(C)=CCN=C(N)NCCCCCCCCNCCCCCCCCN=C(N)NCC=C(C)C` returned a Ki in assay [1] of 1.7 nM.
`C#CCNC(=N)NCCCCN`: the Ki in [1] was 250 nM.
Same read-out and setting: the result for `CC(C)=CCNC(N)=Nc1ccc(CN)cc1` reads 18000 nM; that for `C#CCNC(N)=NCCCCCCCCNCCCCCCCCN=C(N)N`, 0.7 nM; that for `CC(C)=CCNC(N)=NCCCCCCCCNCCCCCCCCN=C(N)N`, 3 nM.
In turn, `CC(C)=CCNC(N)=NCCCCN=C(N)N` had a Ki in assay [1] of 700 nM.
Regarding `N=C(NCCCCCN)NCCC1CCCCC1`, in assay [1], the Ki came out at 1720 nM. This Ki is about 2.5-fold higher than that of the compound before.
For `N=C(N)NCCCCCCCCNCCCCCCCCNC(=N)N` [IMINOCTADIENE], in assay [1], the affinity corresponds to a Ki of 7.5 nM.
Same read-out and setting: the result for `NCCCCCN=C(N)NCC1CC1` reads 2580 nM; that for `C=C(C)CCNC(N)=NCCCCCCCCNCCCCCCCCN=C(N)N`, 0.5 nM.
On to `N=C(N)NCCCCN` [AGMATINE], for which the Ki in assay [1] turned out to be 3000 nM.
As for `NC(N)=NCCCCCCCCNCCCCCCCCN=C(N)NCc1ccccc1`, the Ki in assay [1] amounted to 1 nM.
